# Experimental data pooled from the literature.
# Compare with care: the assays were run in different laboratories.
# Target: Cyclin-dependent kinase 7 (CDK7, Homo sapiens, UniProt P50613)
read-out,technique,concentration,remaining binding [%],SMILES
cell-free assay,competition with immobilised ligand,1 µM,96,O=C(NS(=O)(=O)c1ccc(NCC2CCOCC2)c([N+](=O)[O-])c1)c1ccc(N2CCN(Cc3ccc(C(F)(F)F)cc3-c3ccc(Cl)cc3)CC2)cc1Oc1cnc2[nH]ccc2c1
cell-free assay,competition with immobilised ligand,10 µM,11,COC(=O)Nc1nc2ccc(C(=O)c3ccccc3)cc2[nH]1
cell-free assay,competition with immobilised ligand,1 µM,85,COc1ccc2c(c1)O[C@H](c1ccc(OC)c(OC)c1)C[C@@H]2NC(=O)C1(c2ccc3c(c2)OC(F)(F)O3)CC1
binding,competition with immobilised ligand,1 µM,31,O=C(NCC1CCOCC1)c1n[nH]cc1NC(=O)c1c(F)cccc1F
cell-free assay,competition with immobilised ligand,1 µM,80.5,COc1cccc(CNC(=O)c2nc3scc(COCc4ccc(C(=O)O)cc4)c3c(=O)[nH]2)c1
binding,competition with immobilised ligand,50 nM,88,C[C@@H]1CN(c2ccc3ncc(-c4ccc5[nH]nc(C6CC6)c5c4)n3n2)C[C@H](C)O1
binding,competition with immobilised ligand,1 µM,2.4,Cc1cnc(Nc2ccc(C(=O)N3CCC(N4CCCC4)CC3)cc2)nc1-c1cc2ccccc2s1
binding,,1 µM,85,COc1ccnn2ncc(-c3ccnc(N(C)C)n3)c12
cell-free assay,competition with immobilised ligand,1 µM,80,CN(C)c1ncnc(-c2ccc3nc(Nc4cc(CN5CCN(C(=O)CC(F)(F)F)CC5)ccn4)[nH]c3c2)c1Cl
binding,competition with immobilised ligand,1 µM,73,COc1cnc(Nc2cccc(S(N)(=O)=O)c2)nc1N1CCN(c2ccccc2)C(=O)C1
binding,competition with immobilised ligand,1 µM,2.5,O=C(NCCCN1CCOCC1)c1ccc(Nc2ncc(Cl)c(-c3ccc(Cl)s3)n2)cc1
binding,,1 µM,78,CN(C)c1ncc(F)c(-c2cnn3ncccc23)n1
cell-free assay,competition with immobilised ligand,1 µM,85,CCC(=O)N[C@@H]1CC[C@H](C(=O)N(C)c2ccc(-c3nc4ccccc4o3)cc2)C1
binding,,1 µM,27,C[C@H]1CCN(c2nccc(-c3cnn4ncccc34)n2)C1
binding,competition with immobilised ligand,1 µM,94,C=CC(=O)N1CCC(C(=O)NCC(=O)N2CCN(c3nc(-c4cnc(N)nc4C(F)F)nc(N4CCOCC4)n3)CC2)CC1
binding,,1 µM,59,N[C@H]1CCN(c2nccc(-c3cnn4ncccc34)n2)C1
cell-free assay,competition with immobilised ligand,10 µM,89,CC(C)(C)c1ccc(-c2nc(CBr)nn2-c2cccc(O)c2)cc1
cell-free assay,competition with immobilised ligand,1 µM,75,Cn1nc(C(F)(F)F)cc1-c1cnc(N2CCc3cc(S(=O)(=O)Nc4c(F)cc(Cl)cc4F)cc(N4CCCC4=O)c32)nc1
binding,competition with immobilised ligand,1 µM,12,O=C(c1ccc(Nc2nccc(-c3cc4ccccc4s3)n2)cc1)N1CCC(N2CCCC2)CC1
binding,competition with immobilised ligand,10 µM,94,N#Cc1ccccc1CSc1nnc2c(n1)[nH]c1ccccc12
binding,,1 µM,82,CN(C)c1nccc(-c2cnn3ncccc23)n1
binding,competition with immobilised ligand,10 µM,46,c1cncc(-c2cccc(Nc3nccc(NC4CCCCC4)n3)c2)c1
cell-free assay,competition with immobilised ligand,1 µM,86,O=C(O)[C@@H]1[C@@H](Cn2nnc3ccccc3c2=O)CC[C@H]1C(=O)c1ccc(OCCC2CCOCC2)cc1
binding,,1 µM,87,CN(CCCC(F)(F)F)c1nccc(-c2cnn3ncccc23)n1
